Assay [1] in a line: inhibitors of TNFa-induced NFkB p65 translocation, primary screen, imaging, HUVEC, MLSMR starter and 10KST1 sets (AID 438;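 active = inhibition above 20% together with a positive visual image hit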;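 also: compound added about 3h40 before a 20 min TNFalpha stimulation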;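 as to inhibition: signal is the nuclear over cytoplasmic p65 intensity ratio per well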). The conditions noted are these: HUVEC TNFa-induced p65 nuclear translocation; cell count: measured here: nuclei count (cytotoxicity indicator), at 2.08 µM; inhibition: at 2 µM, stronger effect = higher value, 0% TNFa-plus-vehicle, 100% no-TNFa wells.
Assay [2] is described as follows: inhibitors of mutant huntingtin aggregation, primary screen, imaging, exon1htt(103Q)mCFP cells, high-content imaging (AID 483;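 active = visual image review flags a hit and inhibition of aggregation exceeds 20%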;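 also: compound exposure lasted 3 days before fixation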;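 as to nuclei count: percent of the per-plate median nuclei count of sample wells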). As to conditions: exon1htt(103Q)mCFP cell line, aggregate imaging, at 2 µM; inhibition of aggregation: stronger effect = higher value; nuclei count: measured here: cell count, toxicity.
A short description of assay [3]: inhibitors of E-selectin induction by TNFa, primary screen, imaging, HUVEC, immunofluorescence, MLSMR starter and 10KST1 sets (AID 487;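 active = visually confirmed hit in the image check and inhibition above 20%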;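 as to inhibition: signal is fraction of cell area covered by stained E-selectin grains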;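 as to nuclei count: 100% = median nuclei count of all wells on the same plate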). The conditions noted are these: HUVEC TNFalpha-induced E-selectin immunofluorescence imaging, at 2 µM; inhibition: stronger effect = higher value; nuclei count: measured here: cell number, toxicity.
Assay [4] addresses Voltage-gated potassium channel subunit beta-2 (Rattus norvegicus) (UniProt P62483). The experiment in a line: KvBeta enzyme negative modulators, primary screen, biochemical, NADPH fluorescence (AID 622;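 active = fluorescence slope higher than the sample average by over 3 SD, cut at about -0.22 in these data, passing the limit was not always enough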;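 also: slope of raw intensity against log time taken from 70 to 1610 s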). The conditions noted are these: recombinant KvBeta, 4-cyanobenzaldehyde reduction, at 10 µM, stronger effect = higher value.
Assay [5] has the same target. The experiment in a line: KvBeta positive modulators, primary screen, biochemical, NADPH fluorescence (AID 623).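 Also: fluorescence intensity change per second fitted from 20 to 320 s.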 As to conditions: Recombinant KvBeta, NADPH fluorescence decrease slope, 10 min; at 10 µM; stronger effect = lower value.
Assay [6] addresses Muscarinic acetylcholine receptor M4 (Homo sapiens) (UniProt P08173). The experiment in a line: compounds altering M4/GIRK thallium flux, either direction, primary screen, M4 allosteric agonist project, cell-based, HEK293 M4/GIRK, BTC-AM (AID 625;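 active = fluorescence slope after compound addition differing from the mean of all tested samples at 99.7% confidence, mostly higher but some lower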;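 also: thallium influx through GIRK channels coupled to M4 in HEK293 cells with BTC-AM dye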). As to conditions: at 10 µM, actives lie on both sides. The procedure, abridged: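 Material: M4/GIRK1/GIRK2 stable HEK293 cell line. Medium: pH 7.3 thallium assay buffer. Dosing: single compound concentration, 10 µM final. Schedule: 1 h dye loading, 2 min kinetic read. Measured by: kinetic fluorescence with BTC-AM dye. Read-out: post-addition slope, 15–24 s, of baseline-normalized fluorescence. Benchmarks: carbachol and DMSO controls.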

Assay [7] in a line: inhibitors of Sendai virus-induced IRF3 signaling, primary screen, TLR/RLR signaling modifier project, cell-based, Sendai virus stimulus, luciferase, 10K MLSCN set (AID 602276;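 active = inhibition at or above 50% at 10 µM; inactive = inhibition below 50%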;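 also: firefly luciferase from ISG56 promoter only with Renilla not read in this screen; 0% = Sendai virus plus DMSO and 100% = medium plus DMSO without virus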). The conditions noted are these: HEK293 RL24 IRF3 luciferase reporter, at 10 µM, stronger effect = higher value. A general note: Reporter assays use an easily measured gene product as a stand-in for the process of interest.

Assay [8] in a line: inhibitors of poly I:C-induced TLR3 signaling, primary screen, cell-based, poly I:C stimulus, luciferase, 10K MLSCN set (AID 602277;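 active = inhibition of the reporter signal at or above 50%; inactive = inhibition below 50%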). As to conditions: HEK293-TLR3 RL24 IRF3 luciferase reporter, at 10 µM, stronger effect = higher value.

Active and inactive are the calls of the source.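 The calls were made as follows, unless noted: active = NADPH fluorescence slope more negative than the mean of all samples by about 3 SD, 99.7% confidence; inactive = the rest.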

Chain of Voltage-gated potassium channel subunit beta-2 (Rattus norvegicus) (P62483 whole entry, looked up): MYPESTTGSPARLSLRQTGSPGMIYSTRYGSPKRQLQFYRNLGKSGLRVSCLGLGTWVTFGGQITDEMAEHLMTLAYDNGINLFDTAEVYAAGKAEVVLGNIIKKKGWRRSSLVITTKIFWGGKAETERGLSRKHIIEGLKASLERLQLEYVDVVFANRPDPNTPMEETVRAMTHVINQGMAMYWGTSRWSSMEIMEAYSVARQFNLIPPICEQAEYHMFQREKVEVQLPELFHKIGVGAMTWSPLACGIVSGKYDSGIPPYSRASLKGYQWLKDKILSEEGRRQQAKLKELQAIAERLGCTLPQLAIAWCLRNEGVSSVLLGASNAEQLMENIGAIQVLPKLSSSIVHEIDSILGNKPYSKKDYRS
Chain of Muscarinic acetylcholine receptor M4 (Homo sapiens) (P08173 whole entry, looked up): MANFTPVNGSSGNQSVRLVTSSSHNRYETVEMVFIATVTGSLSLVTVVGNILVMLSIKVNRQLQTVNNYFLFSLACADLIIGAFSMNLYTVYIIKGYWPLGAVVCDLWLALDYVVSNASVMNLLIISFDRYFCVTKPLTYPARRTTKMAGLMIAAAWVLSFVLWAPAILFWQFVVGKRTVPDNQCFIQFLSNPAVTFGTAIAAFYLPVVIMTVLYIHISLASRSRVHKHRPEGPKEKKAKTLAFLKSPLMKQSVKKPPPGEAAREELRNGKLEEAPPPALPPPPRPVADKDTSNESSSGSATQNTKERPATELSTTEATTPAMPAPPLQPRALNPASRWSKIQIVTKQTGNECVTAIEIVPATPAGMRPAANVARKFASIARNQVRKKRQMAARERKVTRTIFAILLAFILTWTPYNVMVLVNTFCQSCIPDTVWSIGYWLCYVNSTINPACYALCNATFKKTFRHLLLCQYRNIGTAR

In the case of `Cn1c(SCc2cccc3ccccc23)nnc1-c1ccco1`, the cell count in assay [1] turned out to be 574. For the same molecule, the inhibition (commonly the drop in the measured response relative to a control, in per cent) in assay [1] is 1.6% (inactive); in assay [3] it was -63% (inactive); in assay [7], -8.19% (inactive); in assay [8], -65.7% (inactive). In addition, in assay [2], the inhibition of aggregation was 3.5% (inactive). Further, the nuclei count was found to be 101% in assay [2] and 103% in assay [3]. Also, the fluorescence slope is -0.545 (inactive) in assay [4] and 0.00593 (inactive) in assay [6]. In addition, the NADPH fluorescence slope in assay [5] was 2.1e-05 (inactive).
On to `Cn1nc(C(=O)Nc2cccc(C(F)(F)F)c2)ccc1=O`, for which, in assay [1], the cell count was found to be 357. Further, the inhibition in assay [1] was 9.9% (inactive); in assay [3], -46.7% (inactive); in assay [7] it was 5.35% (inactive); in assay [8], -5.97% (inactive). Besides, the inhibition of aggregation in assay [2] is -1.2% (inactive). Besides, the nuclei count turned out to be 100% in assay [2] and 104% in assay [3]. Besides, the fluorescence slope in assay [4] is -0.576 (inactive); in assay [6], 0.00652 (inactive). In addition, the NADPH fluorescence slope in assay [5] was 4e-05 (inactive).
`Nc1nc(-c2ccccc2)cc(C(F)(F)F)n1`: the cell count in assay [1] was 457. The inhibition in assay [1] was -7.5% (inactive); in assay [3], -11.2% (inactive); in assay [7], 11% (inactive); in assay [8] it was 6.96% (inactive). Further, the inhibition of aggregation in assay [2] was 1.3% (inactive). Moreover, the nuclei count was 98.1% in assay [2] and 107% in assay [3]. The values for the fluorescence slope in assay [4] and in assay [6] were -0.571 (inactive) and 0.00753 (inactive), respectively. Besides, the NADPH fluorescence slope in assay [5] was 1.4e-06 (inactive).
As to `COc1ccccc1NC(=O)C1CC(=O)N(c2ccc(F)cc2)C1` (stereo not drawn), the cell count in assay [1] came to 402. Moreover, the inhibition was 4.5% (inactive) in assay [1], -46.4% (inactive) in assay [3], -15.4% (inactive) in assay [7] and -26.4% (inactive) in assay [8]. For the same molecule, the inhibition of aggregation in assay [2] is 13.8% (inactive). The nuclei count in assay [2] was 101%; in assay [3] it was 110%. Further, the fluorescence slope in assay [4] was -0.583 (inactive); in assay [6] it was 0.00373 (inactive). Further, in assay [5], the NADPH fluorescence slope is -9.7e-05 (inactive).
Take `CC1(C)CC(=O)c2c(O)cc(O)cc2O1`: the cell count in assay [1] turned out to be 652. The inhibition in assay [1] is -15.6% (inactive); in assay [3], -55.7% (inactive); in assay [7], 5.4% (inactive); in assay [8], -1.77% (inactive). Moreover, the inhibition of aggregation in assay [2] is -5.4% (inactive). Also, the values for the nuclei count in assay [2] and in assay [3] were 83.3% and 99.8%, respectively. For the same molecule, the fluorescence slope in assay [4] is -0.482 (inactive); in assay [6], 0.00586 (inactive). Moreover, the NADPH fluorescence slope in assay [5] is -4.2e-05 (inactive).
`O=C(Cn1nnc(-c2cccs2)n1)OC1CCCCC1`: the cell count in assay [1] came to 298. In addition, the inhibition in assay [1] is -4.7% (inactive); in assay [3], -108% (inactive); in assay [7], 11.6% (inactive); in assay [8], 5.67% (inactive). The inhibition of aggregation in assay [2] was -0.1% (inactive). Moreover, the nuclei count in assay [2] came out at 98.6%; in assay [3], 108%. Also, the fluorescence slope is -0.547 (inactive) in assay [4] and 0.00395 (inactive) in assay [6]. The NADPH fluorescence slope in assay [5] was -9.5e-06 (inactive).
Turning to `c1ccc(CCc2nn3c(Cn4cnc5ccccc54)nnc3s2)cc1`, the cell count in assay [1] was determined as 598. Besides, the inhibition in assay [1] is -3.3% (inactive); in assay [3], -29.5% (inactive); in assay [7] it was 14.9% (inactive); in assay [8], -3.65% (inactive). Also, the inhibition of aggregation in assay [2] is -18% (inactive). Besides, the nuclei count in assay [2] stood at 100%; in assay [3], 97.5%. The fluorescence slope in assay [4] is -0.53 (inactive); in assay [6], 0.00554 (inactive). Besides, the NADPH fluorescence slope in assay [5] was 2.5e-05 (inactive).
For the molecule `COc1ccc(OCc2cccc(C(=O)O)c2)cc1`, in assay [1], the cell count turned out to be 623. In addition, the inhibition was -1.6% (inactive) in assay [1], 20.3% (inactive) in assay [3], 46.4% (inactive) in assay [7] and 42.2% (inactive) in assay [8]. For the same molecule, in assay [2], the inhibition of aggregation is -9.3% (inactive). The results for the nuclei count in assay [2] and in assay [3] were 55.9% and 111%, respectively. For the same molecule, the fluorescence slope in assay [4] was -0.511 (inactive); in assay [6], 0.00513 (inactive). Moreover, the NADPH fluorescence slope in assay [5] is 5e-05 (inactive).
Consider `O=C(CN(c1ccc(F)cc1)S(=O)(=O)c1ccc2c(c1)OCCO2)NCC1CCCO1` (stereo not drawn), for which the cell count in assay [1] came out at 472. Besides, the inhibition is 0.8% (inactive) in assay [1], -58.6% (inactive) in assay [3], 17% (inactive) in assay [7] and 24.3% (inactive) in assay [8]. For the same molecule, the inhibition of aggregation in assay [2] was -6.6% (inactive). Further, the nuclei count in assay [2] stood at 92.4%; in assay [3] it was 107%. For the same molecule, the fluorescence slope in assay [4] was -0.453 (inactive); in assay [6], 0.00466 (inactive). The NADPH fluorescence slope in assay [5] is -4.3e-05 (inactive).
In the case of `Cc1ccc(Cn2c(C(=O)NCCCN3CCOCC3)cc3sccc32)cc1`, in assay [1], the cell count was 765. Also, the inhibition in assay [1] is -5.9% (inactive); in assay [3], -218% (inactive); in assay [7], 14.1% (inactive); in assay [8] it was 31.6% (inactive). In assay [2], the inhibition of aggregation is -85.9% (inactive). Further, the values for the nuclei count in assay [2] and in assay [3] were 111% and 118%, respectively. For the same molecule, the fluorescence slope in assay [4] was -0.486 (inactive); in assay [6], 0.00431 (inactive). Also, the NADPH fluorescence slope in assay [5] was 1.1e-05 (inactive).
As for `CC(C)(C)OC(=O)NC(CCNC=C1C(=O)OC(C)(C)OC1=O)C(=O)O` (stereo not drawn), the cell count in assay [1] came to 255. For the same molecule, the inhibition is 7.2% (inactive) in assay [1], -87% (inactive) in assay [3], 5.28% (inactive) in assay [7] and 0.81% (inactive) in assay [8]. Besides, in assay [2], the inhibition of aggregation was 12.3% (inactive). For the same molecule, the nuclei count in assay [2] came out at 106%; in assay [3] it was 103%. Also, the fluorescence slope in assay [4] is -0.299 (inactive); in assay [6] it was 0.00613 (inactive). For the same molecule, the NADPH fluorescence slope in assay [5] is -5.2e-05 (inactive).
Consider `CCc1nnc(NC(=O)c2ccc(S(=O)(=O)NC3CCCCC3)cc2)s1`, for which the cell count in assay [1] amounted to 534. For the same molecule, the inhibition in assay [1] is 0.4% (inactive); in assay [3], -22.8% (inactive); in assay [7], 0.752% (inactive); in assay [8], -17.5% (inactive). Besides, the inhibition of aggregation in assay [2] was 20.7% (inactive). Moreover, the values for the nuclei count in assay [2] and in assay [3] were 107% and 110%, respectively. The fluorescence slope in assay [4] was -0.307 (inactive); in assay [6] it was 0.00791 (inactive). Also, the NADPH fluorescence slope in assay [5] is -6e-05 (inactive).
In the case of `C=Cn1c(C(=O)O)cc(CC)c1-c1ccccc1`, the cell count in assay [1] came to 642. Besides, the inhibition in assay [1] is -12.5% (inactive); in assay [3] it was -51.5% (inactive); in assay [7] it was 10.9% (inactive); in assay [8], 9.07% (inactive). In assay [2], the inhibition of aggregation is -22.8% (inactive). Further, the nuclei count in assay [2] was 107%; in assay [3] it was 112%. Also, the fluorescence slope in assay [4] is -0.55 (inactive); in assay [6], 0.00458 (inactive). In addition, in assay [5], the NADPH fluorescence slope was -4.3e-05 (inactive).
